Experiment [1] deals with Metabotropic glutamate receptor 2 (Homo sapiens, UniProt Q14416). Description: Activity at human recombinant mGluR2 expressed in BHK cells assessed as stimulation of [35S]GTP-gamma-S binding. Format: functional, cell-based. On the technique in general: GTPγS resists hydrolysis and so accumulates on activated G proteins.
The target in experiment [2] is Metabotropic glutamate receptor 6 (Rattus norvegicus, UniProt P35349). Kind of experiment: Activity at rat recombinant mGluR6 expressed in CHO cells assessed as cAMP production. In kind it is functional, cell-based. The gist of the method: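 rmGluR6 expressed in CHO cells. Potency was measured from cAMP formation, reported as EC50. Means ± SEM of at least three independent experiments, each in triplicate.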
(In general: Changes in cAMP serve as a functional read-out for many G protein-coupled receptors.)

Experiment [3] concerns the target Metabotropic glutamate receptor 5 (Rattus norvegicus, UniProt P31424). Description: Activity at rat recombinant mGluR5 expressed in CHO cells assessed as intracellular calcium concentration. In kind it is functional, cell-based. (Calcium flux is commonly read through the fluorescence of an indicator in the cells.)
Experiment [4] concerns the target T1, Metabotropic glutamate receptor 4 (Rattus norvegicus, UniProt P31423). Kind of experiment: Displacement of [3H]L-AP4 from rat recombinant mGluR4 expressed in BHK cells by SPA assay. In kind it is cell-based. The method in brief: (§1)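 Scintillation proximity binding assay on membranes of BHK cells expressing rmGluR4 or rmGluR8. Radioligand was [3H]-L-AP4 for rmGluR4 and [3H]-LY341495 for rmGluR8. Values are means ± SEM of at least three independent experiments performed in triplicate.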

In experiment [5] the target is Metabotropic glutamate receptor 7 (Homo sapiens, UniProt Q14831). Description: Activity at human recombinant mGluR7 expressed in BHK cells assessed as cAMP production. In kind it is functional, cell-based. The method in brief:
(§2)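 Group III functional read-out: cAMP formation measured in BHK cells expressing hmGluR7 or rmGluR4. EC50 reported in µM as means ± SEM of at least three independent experiments, each performed in triplicate.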

Experiment [6] concerns the target Metabotropic glutamate receptor 1 (Rattus norvegicus, UniProt P23385). Description: Activity at rat recombinant mGluR1 expressed in CHO cells assessed as intracellular calcium concentration. Format: functional, cell-based.
Experiment [7] addresses Metabotropic glutamate receptor 8 (Rattus norvegicus, UniProt P70579). Description: Displacement of [3H]LY341495 from rat recombinant mGluR8 expressed in BHK cells by SPA assay. Format: cell-based. The method in brief:
as §1

Experiment [8] addresses T1, Metabotropic glutamate receptor 4. Description: Agonist activity at rat recombinant mGluR4 expressed in BHK cells. In kind it is functional, cell-based. The gist of the method:
as §2

What is called EC50 is the concentration at which the effect is half-maximal. One may read the Ki as a dissociation constant, usually derived from enzyme kinetics or from competition with a known ligand.

Chain of Metabotropic glutamate receptor 8 (P70579 whole entry): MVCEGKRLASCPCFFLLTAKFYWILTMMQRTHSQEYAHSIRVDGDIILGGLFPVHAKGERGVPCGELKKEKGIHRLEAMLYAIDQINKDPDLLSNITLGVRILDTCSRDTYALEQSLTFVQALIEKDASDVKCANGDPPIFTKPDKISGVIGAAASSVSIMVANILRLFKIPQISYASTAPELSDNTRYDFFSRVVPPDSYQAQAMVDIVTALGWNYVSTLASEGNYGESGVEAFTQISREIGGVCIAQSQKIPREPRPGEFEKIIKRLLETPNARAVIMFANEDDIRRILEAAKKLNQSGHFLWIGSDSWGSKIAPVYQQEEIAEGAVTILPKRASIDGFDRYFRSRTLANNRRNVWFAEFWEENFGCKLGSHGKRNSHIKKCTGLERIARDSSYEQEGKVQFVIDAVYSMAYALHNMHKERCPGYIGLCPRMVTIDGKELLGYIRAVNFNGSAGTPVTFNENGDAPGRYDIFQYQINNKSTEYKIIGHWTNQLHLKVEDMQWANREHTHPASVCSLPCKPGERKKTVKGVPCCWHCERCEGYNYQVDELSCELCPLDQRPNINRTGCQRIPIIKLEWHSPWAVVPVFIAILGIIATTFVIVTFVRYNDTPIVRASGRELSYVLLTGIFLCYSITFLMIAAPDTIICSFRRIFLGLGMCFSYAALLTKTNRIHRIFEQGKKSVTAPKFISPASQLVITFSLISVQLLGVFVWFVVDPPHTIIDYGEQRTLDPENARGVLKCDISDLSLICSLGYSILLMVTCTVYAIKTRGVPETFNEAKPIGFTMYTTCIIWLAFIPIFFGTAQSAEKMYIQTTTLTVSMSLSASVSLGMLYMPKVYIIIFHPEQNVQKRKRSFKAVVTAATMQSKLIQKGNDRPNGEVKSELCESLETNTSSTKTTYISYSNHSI
Chain of Metabotropic glutamate receptor 7 (Q14831 whole entry): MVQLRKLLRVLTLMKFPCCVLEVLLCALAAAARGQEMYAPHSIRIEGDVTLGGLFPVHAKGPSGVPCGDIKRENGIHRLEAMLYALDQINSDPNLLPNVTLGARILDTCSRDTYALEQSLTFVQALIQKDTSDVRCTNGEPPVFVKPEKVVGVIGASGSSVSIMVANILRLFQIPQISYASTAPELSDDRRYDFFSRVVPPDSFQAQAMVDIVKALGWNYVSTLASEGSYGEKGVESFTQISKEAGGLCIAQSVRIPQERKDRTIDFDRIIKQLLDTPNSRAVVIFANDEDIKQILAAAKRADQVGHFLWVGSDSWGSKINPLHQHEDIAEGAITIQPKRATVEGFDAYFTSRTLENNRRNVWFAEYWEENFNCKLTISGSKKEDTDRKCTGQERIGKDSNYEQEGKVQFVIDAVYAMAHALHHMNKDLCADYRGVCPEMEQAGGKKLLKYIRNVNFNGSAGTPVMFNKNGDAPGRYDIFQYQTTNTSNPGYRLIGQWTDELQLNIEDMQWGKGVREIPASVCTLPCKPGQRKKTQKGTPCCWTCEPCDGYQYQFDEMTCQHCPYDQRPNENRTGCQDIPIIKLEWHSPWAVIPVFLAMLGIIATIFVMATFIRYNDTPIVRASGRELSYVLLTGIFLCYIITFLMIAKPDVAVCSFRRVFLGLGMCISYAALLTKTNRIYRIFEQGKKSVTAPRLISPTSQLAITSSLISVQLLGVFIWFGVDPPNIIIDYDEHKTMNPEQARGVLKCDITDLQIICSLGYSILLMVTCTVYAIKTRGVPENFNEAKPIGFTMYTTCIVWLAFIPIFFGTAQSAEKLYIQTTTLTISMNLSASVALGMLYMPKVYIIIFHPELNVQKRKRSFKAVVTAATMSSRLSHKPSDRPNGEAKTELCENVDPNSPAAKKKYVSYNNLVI
Chain of Metabotropic glutamate receptor 5 (P31424 whole entry): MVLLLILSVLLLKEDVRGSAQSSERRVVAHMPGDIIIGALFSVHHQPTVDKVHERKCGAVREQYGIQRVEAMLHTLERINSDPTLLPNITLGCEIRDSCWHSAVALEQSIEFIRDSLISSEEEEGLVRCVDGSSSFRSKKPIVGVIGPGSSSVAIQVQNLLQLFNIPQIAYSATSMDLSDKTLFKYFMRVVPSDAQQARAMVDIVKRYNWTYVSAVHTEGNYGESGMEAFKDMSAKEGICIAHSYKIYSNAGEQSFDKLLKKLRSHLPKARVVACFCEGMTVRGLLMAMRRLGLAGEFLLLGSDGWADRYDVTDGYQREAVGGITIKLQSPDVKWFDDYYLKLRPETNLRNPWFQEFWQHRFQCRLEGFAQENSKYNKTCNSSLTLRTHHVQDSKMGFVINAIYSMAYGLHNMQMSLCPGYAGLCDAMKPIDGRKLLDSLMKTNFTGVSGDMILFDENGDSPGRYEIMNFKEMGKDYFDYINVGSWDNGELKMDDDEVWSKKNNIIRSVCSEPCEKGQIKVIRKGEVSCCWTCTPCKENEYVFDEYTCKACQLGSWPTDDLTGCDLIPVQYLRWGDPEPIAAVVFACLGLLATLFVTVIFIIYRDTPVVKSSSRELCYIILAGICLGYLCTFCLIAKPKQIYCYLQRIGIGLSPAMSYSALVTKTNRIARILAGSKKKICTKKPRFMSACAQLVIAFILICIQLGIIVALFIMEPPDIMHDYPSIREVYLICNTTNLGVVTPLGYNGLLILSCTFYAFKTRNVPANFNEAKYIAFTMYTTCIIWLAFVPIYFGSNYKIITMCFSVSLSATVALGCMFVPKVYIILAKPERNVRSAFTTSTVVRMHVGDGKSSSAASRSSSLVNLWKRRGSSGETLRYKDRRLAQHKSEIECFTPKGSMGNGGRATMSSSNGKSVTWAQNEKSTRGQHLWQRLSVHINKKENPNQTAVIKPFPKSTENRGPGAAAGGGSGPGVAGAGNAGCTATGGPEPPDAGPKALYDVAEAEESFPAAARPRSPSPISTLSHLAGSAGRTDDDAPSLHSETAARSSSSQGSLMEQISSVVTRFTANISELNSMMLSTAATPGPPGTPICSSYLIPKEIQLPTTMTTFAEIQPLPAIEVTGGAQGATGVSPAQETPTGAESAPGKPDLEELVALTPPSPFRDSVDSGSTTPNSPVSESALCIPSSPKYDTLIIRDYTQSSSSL
Chain of Metabotropic glutamate receptor 2 (Q14416 whole entry): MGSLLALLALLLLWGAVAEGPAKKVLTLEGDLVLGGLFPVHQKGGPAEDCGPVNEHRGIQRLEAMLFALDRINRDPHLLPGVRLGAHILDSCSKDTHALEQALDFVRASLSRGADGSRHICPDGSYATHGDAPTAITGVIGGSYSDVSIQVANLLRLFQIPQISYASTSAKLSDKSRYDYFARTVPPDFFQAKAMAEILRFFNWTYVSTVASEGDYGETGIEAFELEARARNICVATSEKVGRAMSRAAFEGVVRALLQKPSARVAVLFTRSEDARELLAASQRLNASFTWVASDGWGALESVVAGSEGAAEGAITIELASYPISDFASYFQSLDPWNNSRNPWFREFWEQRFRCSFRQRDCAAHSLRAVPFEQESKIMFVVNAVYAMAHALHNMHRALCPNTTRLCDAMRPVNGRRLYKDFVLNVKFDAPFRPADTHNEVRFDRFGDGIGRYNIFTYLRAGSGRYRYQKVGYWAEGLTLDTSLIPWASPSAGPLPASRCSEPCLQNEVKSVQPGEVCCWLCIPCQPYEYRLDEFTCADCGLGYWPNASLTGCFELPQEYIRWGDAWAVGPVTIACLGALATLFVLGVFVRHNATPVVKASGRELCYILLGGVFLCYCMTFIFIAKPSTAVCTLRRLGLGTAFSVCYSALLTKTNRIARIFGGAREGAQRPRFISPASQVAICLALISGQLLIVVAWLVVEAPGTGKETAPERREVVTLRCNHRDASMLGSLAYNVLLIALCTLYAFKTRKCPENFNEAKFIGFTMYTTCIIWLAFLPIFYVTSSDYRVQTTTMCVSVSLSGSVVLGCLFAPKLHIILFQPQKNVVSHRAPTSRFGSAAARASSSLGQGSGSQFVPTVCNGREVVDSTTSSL
Chain of Metabotropic glutamate receptor 1 (P23385 whole entry): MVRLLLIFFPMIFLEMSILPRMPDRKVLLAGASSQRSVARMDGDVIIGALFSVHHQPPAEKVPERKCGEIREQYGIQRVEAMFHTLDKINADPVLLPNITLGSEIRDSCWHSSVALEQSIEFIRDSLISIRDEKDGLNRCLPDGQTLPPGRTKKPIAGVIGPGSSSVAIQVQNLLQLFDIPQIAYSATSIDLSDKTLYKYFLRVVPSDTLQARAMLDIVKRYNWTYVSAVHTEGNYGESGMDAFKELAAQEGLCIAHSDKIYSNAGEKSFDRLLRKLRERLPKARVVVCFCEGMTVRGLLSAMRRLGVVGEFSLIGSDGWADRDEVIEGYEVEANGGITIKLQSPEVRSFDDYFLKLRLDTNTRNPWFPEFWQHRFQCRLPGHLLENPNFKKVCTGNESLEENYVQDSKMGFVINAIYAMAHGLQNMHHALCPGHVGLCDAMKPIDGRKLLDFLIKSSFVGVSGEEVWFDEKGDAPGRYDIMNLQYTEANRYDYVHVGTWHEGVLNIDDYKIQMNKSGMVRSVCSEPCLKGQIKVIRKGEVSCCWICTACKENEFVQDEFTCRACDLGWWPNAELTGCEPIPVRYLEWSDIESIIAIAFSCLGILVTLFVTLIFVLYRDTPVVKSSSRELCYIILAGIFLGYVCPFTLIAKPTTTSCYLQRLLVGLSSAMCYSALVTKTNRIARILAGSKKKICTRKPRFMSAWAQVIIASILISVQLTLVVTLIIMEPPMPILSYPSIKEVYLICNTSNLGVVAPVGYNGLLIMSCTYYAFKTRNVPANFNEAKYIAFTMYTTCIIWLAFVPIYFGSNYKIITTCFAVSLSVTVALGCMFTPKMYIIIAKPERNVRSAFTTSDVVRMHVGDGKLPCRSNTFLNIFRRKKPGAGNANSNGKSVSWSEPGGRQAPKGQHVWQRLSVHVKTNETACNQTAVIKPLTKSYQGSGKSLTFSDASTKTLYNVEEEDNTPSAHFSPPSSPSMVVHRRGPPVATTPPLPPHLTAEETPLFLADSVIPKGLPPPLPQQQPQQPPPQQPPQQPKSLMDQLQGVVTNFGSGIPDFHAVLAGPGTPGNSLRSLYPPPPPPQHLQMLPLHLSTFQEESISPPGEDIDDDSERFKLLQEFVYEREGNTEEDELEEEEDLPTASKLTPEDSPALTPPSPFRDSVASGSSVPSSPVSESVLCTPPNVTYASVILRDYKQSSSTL

As to `NC(C(=O)O)[C@@H]1[C@@H](c2ccccc2)[C@H]1P(=O)(O)O` (some centres not stated), the EC50 in experiment [1] was over 1 mM; in experiment [2] it was over 1000 µM; in experiment [3], over 1 mM; in experiment [5], over 1000 µM; in experiment [6], over 1 mM. Moreover, in experiment [4], the inhibition constant Ki is over 1000 µM.

In the case of `NC(C(=O)O)[C@H]1[C@H](c2ccccc2)[C@@H]1P(=O)(O)O` (some centres not stated), the EC50 is over 1 mM in experiment [1]; 51 µM in experiment [2]; over 1 mM in experiment [3]; over 1000 µM in experiment [5]; over 1 mM in experiment [6]; 59 µM in experiment [8]. Moreover, the values for the inhibitory constant (Ki) in experiment [4] and in experiment [7] were 24 µM and 130 µM, respectively.

Regarding `NC(C(=O)O)[C@H]1C[C@@H]1P(=O)(O)O` (some centres not stated), the EC50 is over 1 mM in experiment [1]; 13 µM in experiment [2]; over 1 mM in experiment [3]; 700 µM in experiment [5]; over 1 mM in experiment [6]; 9.4 µM in experiment [8]. The results for the Ki in experiment [4] and in experiment [7] were 7.4 µM and 63 µM, respectively.

With `NC(C(=O)O)[C@H]1[C@@H](c2ccccc2)[C@@H]1P(=O)(O)O` (some centres not stated), the half-maximal effective concentration (EC50) in experiment [1] was 0.32 mM; in experiment [3], over 1 mM; in experiment [6], over 1 mM. The Ki was found to be 630 µM in experiment [4] and 190 µM in experiment [7].

For `NC(C(=O)O)[C@@H]1[C@H](c2ccccc2)[C@H]1P(=O)(O)O` (some centres not stated), the half-maximal effective concentration (EC50) is over 1 mM in experiment [1], over 1 mM in experiment [3], over 1 mM in experiment [6] and over 1000 µM in experiment [8]. Moreover, the inhibition constant (Ki) in experiment [4] was over 1000 µM.

For the origin of these results see ChEMBL document CHEMBL1147898, “Synthesis and preliminary pharmacological evaluation of the four stereoisomers of (2S)-2-(2'-phosphono-3'-phenylcyclopropyl)glycine, the first class of 3'-substituted trans C1'-2'-2-(2'-phosphonocyclopropyl)glycines” (Bioorg Med Chem, 2007).
